# Calls of active or inactive are those of the source. The rule behind the calls is not given here.
# Tests used:
# L6 [1] = assay: Increase in glucose uptake in rat L6 cells at 0.75 uM to 3 uM pre-treated with compound for 30 mins using 2-deoxy-D-[1,2-3H]glucose and measured after 2 hrs by liquid scintillation counting method; format: functional, cell-based
# L6 [2] = assay: Induction of fatty acid oxidation in rat L6 cells using [9,10-3H(N)]-palmitic acid incubated for 2 hrs in presence of AMPK inhibitor compound-C; format: functional, cell-based
# In short: (§1)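 Fatty acid oxidation measured in L6 myotubes after compound treatment, also with compound C to block AMPK; mean ± SEM, n = 3 independent experiments.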
# L6 [3] = assay: Induction of AMPK phosphorylation in rat L6 cells at 3 uM incubated for 2 hrs by Western blotting method; format: cell-based
# In short: (§2)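 L6 myotubes treated 2 h at the stated concentrations; phosphorylated AMPK and phosphorylated ACC detected by immunoblot.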
# L6 [4] = assay: Induction of AMPK activation in rat L6 cells assessed as increase in ACC phosphorylation at 3 uM incubated for 2 hrs by Western blotting method; format: cell-based; in short: as §2
# L6 [5] = assay: Induction of fatty acid oxidation in rat L6 cells at 6 uM using [9,10-3H(N)]-palmitic acid incubated for 2 hrs; format: functional, cell-based; in short: as §1
# [6] = Tmax in ob/ob mouse at 50 mg/kg, ip measured after 0.5 to 24 hrs; format: ADME, organism-based; settings: in vivo
# L6 [7] = assay: Increase in glucose uptake in rat L6 cells at 3 umol/L pre-treated with compound for 30 mins using 2-deoxy-D-[1,2-3H]glucose and measured after 2 hrs by liquid scintillation counting method relative to control; format: functional
# In short: (§3)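 L6 myotubes exposed to compound for 2 h at 1.5, 3, 6, 12 or 24 μM; 2-deoxyglucose uptake expressed as fold over untreated control; 3 μM (−)-arctigenin run alongside as positive control; mean ± SEM of 3 independent experiments.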
# L6 [8] = assay: Induction of AMPK activation in rat L6 cells assessed as increase in ACC phosphorylation at 1.5 uM incubated for 2 hrs by Western blotting method; format: cell-based; in short: as §2
# L6 [9] = assay: Induction of depolarization of mitochondrial membrane potential in rat L6 cells incubated for 10 mins by fluorescence based assay; format: functional, cell-based
# In short: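 L6 myotubes treated 10 min over a concentration series; mitochondrial membrane potential (Δψm) depolarization measured; mean ± SEM, n = 3 independent experiments.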
# L6 [10] = assay: Induction of AMPK phosphorylation in rat L6 cells at 1.5 uM incubated for 2 hrs by Western blotting method; format: cell-based; in short: as §2
# L6 [11] = assay: Increase in glucose uptake in rat L6 cells pre-treated with compound for 30 mins using 2-deoxy-D-[1,2-3H]glucose and measured after 2 hrs in presence of 10 uM AMPK inhibitor compound-C by liquid scintillation counting method; format: functional, cell-based
# In short: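 L6 myotube 2-deoxyglucose uptake after compound exposure, tested with and without the AMPK inhibitor compound C; mean ± SEM, n = 3 independent experiments.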
# L6 [12] = assay: Ratio of glucose uptake in rat L6 cells at 1.5 uM after 2 hrs to glucose uptake in rat L6 cells at 1.5 uM after 2 hrs in presence of 3 uM (-)-arctigenin; format: functional
# In short: (§4)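 Glucose uptake in L6 myotubes after 2 h compound exposure divided by uptake with the 3 μM (−)-arctigenin positive control run in parallel.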
# L6 [13] = assay: Increase in glucose uptake in rat L6 cells at 1.5 uM pre-treated with compound for 30 mins using 2-deoxy-D-[1,2-3H]glucose and measured after 2 hrs by liquid scintillation counting method; format: functional; in short: as §3
# L6 [14] = assay: Increase in glucose uptake in rat L6 cells at 1.5 uM pre-treated with compound for 30 mins using 2-deoxy-D-[1,2-3H]glucose and measured after 2 hrs in presence of 3 uM (-)-arctigenin by liquid scintillation counting method; format: functional; in short: as §3
# L6 [15] = assay: Increase in glucose uptake in rat L6 cells at 12 uM pre-treated with compound for 30 mins using 2-deoxy-D-[1,2-3H]glucose and measured after 2 hrs […] by liquid scintillation counting method; format: functional; in short: as §3
# L6 [16] = assay: Ratio of glucose uptake in rat L6 cells at 12 uM after 2 hrs to glucose uptake in rat L6 cells at 12 uM after 2 hrs in presence of 3 uM (-)-arctigenin; format: functional; in short: as §4
# L6 [17] = assay: Increase in glucose uptake in rat L6 cells at 12 uM pre-treated with compound for 30 mins using 2-deoxy-D-[1,2-3H]glucose and measured after 2 hrs by liquid scintillation counting method; format: functional; in short: as §3
# L6 [18] = assay: Ratio of glucose uptake in rat L6 cells at 3 uM after 2 hrs to glucose uptake in rat L6 cells at 3 uM after 2 hrs in presence of 3 uM (-)-arctigenin; format: functional; in short: as §4
# L6 [19] = assay: Increase in glucose uptake in rat L6 cells at 3 uM pre-treated with compound for 30 mins using 2-deoxy-D-[1,2-3H]glucose and measured after 2 hrs by liquid scintillation counting method; format: functional; in short: as §3
# L6 [20] = assay: Increase in glucose uptake in rat L6 cells at 3 uM […] using 2-deoxy-D-[1,2-3H]glucose and measured after 2 hrs […] by liquid scintillation counting method; format: functional; in short: as §3
# L6 [21] = assay: Ratio of glucose uptake in rat L6 cells at 6 uM after 2 hrs to glucose uptake in rat L6 cells at 6 uM after 2 hrs in presence of 3 uM (-)-arctigenin; format: functional; in short: as §4
# L6 [22] = assay: Increase in glucose uptake in rat L6 cells at 6 uM pre-treated with compound for 30 mins using 2-deoxy-D-[1,2-3H]glucose and measured after 2 hrs […] by liquid scintillation counting method; format: functional; in short: as §3
# L6 [23] = assay: Increase in glucose uptake in rat L6 cells at 6 uM pre-treated with compound for 30 mins using 2-deoxy-D-[1,2-3H]glucose and measured after 2 hrs by liquid scintillation counting method; format: functional; in short: as §3
# L6 [24] = assay: Increase in glucose uptake in rat L6 cells at 24 uM pre-treated with compound for 30 mins using 2-deoxy-D-[1,2-3H]glucose and measured after 2 hrs by liquid scintillation counting method; format: functional; in short: as §3
# L6 [25] = assay: Ratio of glucose uptake in rat L6 cells at 24 uM after 2 hrs to glucose uptake in rat L6 cells at 24 uM after 2 hrs in presence of 3 uM (-)-arctigenin; format: functional; in short: as §4
# L6 [26] = assay: Increase in glucose uptake in rat L6 cells at 24 uM pre-treated with compound for 30 mins using 2-deoxy-D-[1,2-3H]glucose and measured after 2 hrs […] by liquid scintillation counting method; format: functional; in short: as §3
# L6 [27] = assay: Induction of AMPK activation in rat L6 cells assessed as increase in ACC phosphorylation at 6 uM incubated for 2 hrs by Western blotting method; format: cell-based; in short: as §2
# L6 [28] = assay: Induction of AMPK phosphorylation in rat L6 cells at 6 uM incubated for 2 hrs by Western blotting method; format: cell-based; in short: as §2
# L6 [29] = assay: Increase in glucose uptake in rat L6 cells at 6 umol/L pre-treated with compound for 30 mins using 2-deoxy-D-[1,2-3H]glucose and measured after 2 hrs by liquid scintillation counting method relative to control; format: functional; in short: as §3
compound,measurement,setting,value
COc1cc(CC2C(=O)OCC2Cc2ccc(OC)c(OC)c2)ccc1O (racemic),Activity,L6 [1],Dose-dependent effect
same,Activity,L6 [2],inactive
same,Activity,L6 [3],Active
same,Activity,L6 [4],Active
same,Activity,L6 [5],Active
same,Tmax,[6],30 min
same,fold change (FC),L6 [7],1.62
same,Activity,L6 [8],Active
same,Activity,L6 [9],Dose-dependent effect
same,Activity,L6 [10],Active
same,Activity,L6 [11],inactive
COc1cc(C[C@H]2C(=O)OC[C@@H]2Cc2ccc3c(c2)OCO3)ccc1O,Ratio,L6 [12],0.496
same,Activity,L6 [13],131.7%
same,Activity,L6 [14],265.3%
COc1ccc(C[C@H]2C(=O)OC[C@@H]2Cc2ccc(OC)c(OC)c2)cc1O,Ratio,L6 [12],0.531
same,Activity,L6 [13],100.4%
same,Activity,L6 [14],188.9%
COc1ccc(C[C@H]2COC(=O)[C@@H]2Cc2ccc(O)cc2)cc1OC,Activity,L6 [15],200.6%
same,Ratio,L6 [16],0.895
same,Activity,L6 [17],179.5%
COc1ccc(C[C@H]2COC(=O)[C@@H]2Cc2ccccc2Cl)cc1OC,Ratio,L6 [18],0.545
same,Activity,L6 [19],112.4%
same,Activity,L6 [20],206.4%
COc1ccc(C[C@H]2COC(=O)[C@@H]2Cc2ccc(Br)cc2)cc1OC,Ratio,L6 [21],0.654
same,Activity,L6 [22],269.2%
same,Activity,L6 [23],176%
COc1cccc(C[C@H]2COC(=O)[C@@H]2Cc2ccc(O)c(OC)c2)c1,Ratio,L6 [12],0.503
same,Activity,L6 [13],121.2%
same,Activity,L6 [14],241%
COc1ccc(C[C@H]2COC(=O)[C@@H]2Cc2cccc(O)c2)cc1OC,Activity,L6 [24],180.3%
same,Ratio,L6 [25],0.828
same,Activity,L6 [26],217.8%
COc1cc(C[C@H]2C(=O)OC[C@@H]2Cc2cc(OC)c(OC)c(OC)c2)ccc1O,Ratio,L6 [21],0.551
same,Activity,L6 [22],233.9%
same,Activity,L6 [23],128.8%
COc1ccc(C[C@H]2COC(=O)[C@@H]2Cc2ccc(O)c(OC)c2)cc1,Activity,L6 [24],235.1%
same,Ratio,L6 [25],0.896
same,Activity,L6 [26],262.4%
COc1ccc(C[C@H]2COC(=O)[C@@H]2Cc2ccc(Cl)cc2)cc1OC,Ratio,L6 [21],1.03
same,Activity,L6 [3],Active
same,Activity,L6 [4],Active
same,Activity,L6 [27],Active
same,Activity,L6 [8],Active
same,Activity,L6 [10],Active
same,Activity,L6 [22],185.5%
same,Activity,L6 [23],191.1%
same,Activity,L6 [28],Active
COc1cc(C[C@H]2C(=O)CC[C@@H]2Cc2ccc(OC)c(OC)c2)ccc1O,fold change (FC),L6 [7],2.08
COc1ccc(C[C@H]2COC(=O)[C@@H]2Cc2cccc(Cl)c2)cc1OC,Ratio,L6 [18],0.54
same,Activity,L6 [19],114.8%
same,Activity,L6 [20],212.4%
COc1cc(C[C@H]2C(=O)OC[C@@H]2Cc2ccc(OC)c(OC)c2)ccc1O [ARCTIGENIN],Activity,L6 [1],Dose-dependent effect
same,fold change (FC),L6 [7],1.75
COc1ccc(C[C@H]2COC(=O)[C@@H]2Cc2ccc(N)cc2)cc1OC,Ratio,L6 [18],0.616
same,Activity,L6 [19],126.6%
same,Activity,L6 [20],205.4%
COc1ccc(C[C@@H]2COC(=O)[C@H]2Cc2ccc(Cl)cc2)cc1OC,Ratio,L6 [12],0.494
same,Activity,L6 [3],inactive
same,Activity,L6 [13],103.1%
same,Activity,L6 [4],inactive
same,Activity,L6 [14],208.9%
same,Activity,L6 [27],inactive
same,Activity,L6 [8],inactive
same,Activity,L6 [10],inactive
same,Activity,L6 [28],inactive
COc1ccc(C[C@H]2COC(=O)[C@@H]2Cc2ccc(OC)c(OC)c2)cc1OC,Ratio,L6 [18],0.577
same,Activity,L6 [19],137.1%
same,Activity,L6 [20],237.6%
COc1ccc(C[C@H]2COC(=O)[C@@H]2Cc2ccccc2O)cc1OC,Ratio,L6 [12],0.579
same,Activity,L6 [13],137.6%
same,Activity,L6 [14],237.6%
COc1ccccc1C[C@H]1C(=O)OC[C@@H]1Cc1ccc(OC)c(OC)c1,Ratio,L6 [18],0.512
same,Activity,L6 [19],97.4%
same,Activity,L6 [20],190.1%
COc1ccc(C[C@H]2COC(=O)[C@@H]2Cc2ccc(C#N)cc2)cc1OC,Ratio,L6 [18],0.528
same,Activity,L6 [19],136.7%
same,Activity,L6 [20],258.7%
COc1ccc(C[C@H]2COC(=O)[C@@H]2Cc2ccc(F)cc2)cc1OC,Ratio,L6 [12],0.486
same,Activity,L6 [13],116.4%
same,Activity,L6 [14],239.6%
COc1cccc(C[C@H]2C(=O)OC[C@@H]2Cc2ccc(OC)c(OC)c2)c1,Activity,L6 [15],211.3%
same,Ratio,L6 [16],0.564
same,Activity,L6 [17],119.2%
COc1cc(C[C@H]2COC[C@@H]2Cc2ccc(OC)c(OC)c2)ccc1O,fold change (FC),L6 [29],1.31
COc1ccc(C[C@H]2COC(=O)[C@@H]2Cc2ccc(O)c(O)c2)cc1OC,Ratio,L6 [18],1.018
same,Activity,L6 [19],243.2%
same,Activity,L6 [20],238.9%
COc1ccc(C[C@H]2C(=O)OC[C@@H]2Cc2ccc(OC)c(OC)c2)cc1,Ratio,L6 [12],0.595
same,Activity,L6 [13],108.4%
same,Activity,L6 [14],182.1%

# Reference: ChEMBL document CHEMBL3576806, “Design and synthesis of novel arctigenin analogues for the amelioration of metabolic disorders” (ACS Med Chem Lett, 2015)
